Data taken from ChEMBL document CHEMBL1799947, “Synthesis, transport and antiviral activity of Ala-Ser and Val-Ser prodrugs of cidofovir” (Bioorg Med Chem Lett, 2011).
The source made the active and inactive calls. The calls are words filed in the database; no cut-off is given here.

Key:
Plasma [1] = assay: Drug uptake in fasted Albino Sprague-Dawley rat plasma at 10 mg/kg administered into gastrointestinal tract measured up to 4 hrs; assay type: ADME, organism-based; design: dose 10 mg/kg; conditions: in vivo, other
Outline: (§1)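 Rats received 3 mg of drug (about 10 mg/kg) by direct injection into the gastrointestinal tract. Plasma was sampled over a 4 h time course. Read-out was dose-corrected total cidofovir species in plasma.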

Plasma [2] = assay: Prodrug conversion in CFW Swiss-Webster mouse plasma assessed as cidofovir monoethyl ester formation at 10 mg/kg administered through oral gavage; assay type: ADME, organism-based; design: dose 10 mg/kg, route oral; conditions: in vivo
[3] = Antiviral activity against Cowpox virus Brighton infected in HFF cells assessed as reduction in plaque formation after 3 days; assay type: functional, cell-based, Cowpox virus (Brighton Red); conditions: 72 h
Human betaherpesvirus 5 = assay: Antiviral activity against Human cytomegalovirus Towne infected in HFF cells assessed as reduction in plaque formation after 10 days; assay type: functional, organism-based; conditions: Human betaherpesvirus 5, Towne, 240 h
Outline: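 HCMV plaque reduction assay incubated 10 days, with ganciclovir as the positive control.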

[4] = Cytotoxicity against human KB cells after 48 hrs by crystal violet staining technique; assay type: cell-based
Vaccinia virus [5] = assay: Antiviral activity against Vaccinia virus Copenhagen infected in HFF cells assessed as reduction in plaque formation after 3 days; assay type: functional, organism-based; conditions: Orthopoxvirus vaccinia, 72 h
[6] = (§2) Cytotoxicity against HFF cells; assay type: cell-based; conditions: human, HFF cells
Vaccinia virus [7] = assay: Antiviral activity against Vaccinia virus Copenhagen infected in HFF cells assessed as reduction in plaque formation up to 100 uM after 3 days; assay type: functional, organism-based; conditions: Orthopoxvirus vaccinia
Plasma [8] = assay: Prodrug conversion in fasted Albino Sprague-Dawley rat assessed as increase of cidofovir species level in plasma at 10 mg/kg into gastrointestinal tract relative to cidofovir or cyclic cidofovir; assay type: ADME, organism-based; design: dose 10 mg/kg; conditions: in vivo, other; outline: as §1
HFF = assay: as §2; assay type: cell-based; conditions: human, hff

Row | SMILES | Drug uptake (Plasma [1]) | IC50 [3] | IC50 (Human betaherpesvirus 5) | CC50 at 48 h [4] | IC50 (Vaccinia virus [5]) | further results
1 | CCOP(=O)(CO[C@H](CO)Cn1ccc(N)nc1=O)OC[C@H](NC(=O)[C@H](C)N)C(=O)OC (some centres undefined) | Active | – | – | – | – | Activity (Plasma [2]): Active
2 | CCOP(=O)(CO[C@H](CO)Cn1ccc(N)nc1=O)OC[C@H](NC(=O)[C@@H](N)C(C)C)C(=O)OC (some centres undefined) | Not Active | – | – | – | – | Activity (Plasma [2]): Active
3 | CC(C)OC(=O)[C@H](COP(=O)(O)CO[C@H](CO)Cn1ccc(N)nc1=O)NC(=O)[C@@H](N)C(C)C | – | > 100 µM | 0.32 µM | > 100 µM | > 100 µM | –
4 | CC(C)OC(=O)[C@H](COP1(=O)CO[C@@H](Cn2ccc(N)nc2=O)CO1)NC(=O)[C@H](N)C(C)C (some centres undefined) | Active | – | – | – | – | –
5 | COC(=O)[C@H](COP1(=O)CO[C@@H](Cn2ccc(N)nc2=O)CO1)NC(=O)[C@@H](N)C(C)C (some centres undefined) | – | > 30 µM | 0.3 µM | > 100 µM | 100 µM | CC50 [6]: > 100 µM
6 | CCOP(=O)(O)CO[C@H](CO)Cn1ccc(N)nc1=O | – | – | – | – | – | Activity (Vaccinia virus [7]): inactive
7 | CC(C)OC(=O)[C@H](COP(=O)(O)CO[C@H](CO)Cn1ccc(N)nc1=O)NC(=O)[C@H](N)C(C)C (mixture of isomers) | Active | > 100 µM | 1.3 µM | > 100 µM | > 100 µM | fold change (FC) (Plasma [8]): 15
8 | Nc1ccn(C[C@@H](CO)OCP(=O)(O)O)c(=O)n1.O.O [CIDOFOVIR] | Active | 30 µM | 0.11 µM | > 100 µM | 20 µM | CC50 [6]: > 100 µM
9 | Nc1ccn(C[C@H]2COP(=O)(O)CO2)c(=O)n1 [CYCLIC CIDOFOVIR] | Active | 30 µM | 0.25 µM | > 100 µM | 40 µM | CC50 (HFF): 100 µM
10 | Nc1ncnc2c1ncn2[C@@H]1O[C@H](CO)[C@@H](O)[C@@H]1O [VIDARABINE] | – | – | – | – | 2 µM | –
